# From ChEMBL document CHEMBL4689842, “EUbOPEN Chemogenomics Library wave 1” (2021)
# Test system: HEK-293T
# Experiment: Multiplex assay against HEK293T;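 on Population Tubulin-Different-Phenotype (%): share of the cells with healthy nuclei that show this phenotype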
# Format: toxicity, cell-based
# Settings: human
# Summary of the method: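 Cells were classed with CellPathfinder machine-learning gating, first as Hoechst high-intensity objects or normal cells, then (normal cells) as healthy, pyknosed or fragmented nuclei, and finally (pyknosed cells) as mitotic or apoptotic. Staining of live cells at seeding used Hoechst33342, BioTracker Green Microtubule Cytoskeleton Dye, MitoTracker Red and Annexin V Alexa Fluor 680, with imaging on a CQ1 microscope at 37°C and 5% CO2 after compound addition. Tubulin, mitochondrial-mass and membrane-permeability phenotypes are per cents of healthy-nucleus cells.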
# [1] = 12 h, 1 µM, compound concentration 1 uM, replicate 1
# [2] = 12 h, 1 µM, compound concentration 1 uM, replicate 2
# [3] = 12 h, 10 µM, compound concentration 10 uM, replicate 1
# [4] = 12 h, 10 µM, compound concentration 10 uM, replicate 2
# [5] = 24 h, 1 µM, compound concentration 1 uM, replicate 1
# [6] = 24 h, 1 µM, compound concentration 1 uM, replicate 2
# [7] = 24 h, 10 µM, compound concentration 10 uM, replicate 1
# [8] = 24 h, 10 µM, compound concentration 10 uM, replicate 2
# [9] = 48 h, 1 µM, compound concentration 1 uM, replicate 1
# [10] = 48 h, 1 µM, compound concentration 1 uM, replicate 2
# [11] = 48 h, 10 µM, compound concentration 10 uM, replicate 1
# [12] = 48 h, 10 µM, compound concentration 10 uM, replicate 2
compound,measurement,setting,value
Cl.NC[C@@H]1O[C@H](C23CC4CC(CC(C4)C2)C3)Cc2c1ccc(O)c2O,Population Apoptotic (%),[1],34%
same,Population Fragmented Nuclei (%),[1],10%
same,Population Healthy Nuclei (%),[1],49%
same,Population Hoechst High Intensity Objects (%),[1],11%
same,Population Membrane Permeable-Phenotype (%),[1],2%
same,Population Mitochondria Different-Phenotype (%),[1],80%
same,Population Mitotic Cells (%),[1],65%
same,Population Normal (%),[1],88%
same,Population Pyknosed Nuclei (%),[1],40%
same,Population Tubulin-Different-Phenotype (%),[1],55%
same,Total Cell Count,[1],321
same,Population Apoptotic (%),[2],7%
same,Population Fragmented Nuclei (%),[2],3%
same,Population Healthy Nuclei (%),[2],47%
same,Population Hoechst High Intensity Objects (%),[2],2%
same,Population Membrane Permeable-Phenotype (%),[2],8%
same,Population Mitochondria Different-Phenotype (%),[2],38%
same,Population Mitotic Cells (%),[2],92%
same,Population Normal (%),[2],97%
same,Population Pyknosed Nuclei (%),[2],48%
same,Population Tubulin-Different-Phenotype (%),[2],47%
same,Total Cell Count,[2],267
same,Population Apoptotic (%),[3],60%
same,Population Fragmented Nuclei (%),[3],10%
same,Population Healthy Nuclei (%),[3],8%
same,Population Hoechst High Intensity Objects (%),[3],16%
same,Population Membrane Permeable-Phenotype (%),[3],0%
same,Population Mitochondria Different-Phenotype (%),[3],94%
same,Population Mitotic Cells (%),[3],39%
same,Population Normal (%),[3],83%
same,Population Pyknosed Nuclei (%),[3],80%
same,Population Tubulin-Different-Phenotype (%),[3],58%
same,Total Cell Count,[3],245
same,Population Apoptotic (%),[4],37%
same,Population Fragmented Nuclei (%),[4],7%
same,Population Healthy Nuclei (%),[4],6%
same,Population Hoechst High Intensity Objects (%),[4],11%
same,Population Membrane Permeable-Phenotype (%),[4],9%
same,Population Mitochondria Different-Phenotype (%),[4],54%
same,Population Mitotic Cells (%),[4],62%
same,Population Normal (%),[4],88%
same,Population Pyknosed Nuclei (%),[4],86%
same,Population Tubulin-Different-Phenotype (%),[4],27%
same,Total Cell Count,[4],204
same,Population Apoptotic (%),[5],34%
same,Population Fragmented Nuclei (%),[5],10%
same,Population Healthy Nuclei (%),[5],65%
same,Population Hoechst High Intensity Objects (%),[5],13%
same,Population Membrane Permeable-Phenotype (%),[5],0%
same,Population Mitochondria Different-Phenotype (%),[5],46%
same,Population Mitotic Cells (%),[5],65%
same,Population Normal (%),[5],86%
same,Population Pyknosed Nuclei (%),[5],24%
same,Population Tubulin-Different-Phenotype (%),[5],43%
same,Total Cell Count,[5],389
same,Population Apoptotic (%),[6],12%
same,Population Fragmented Nuclei (%),[6],4%
same,Population Healthy Nuclei (%),[6],67%
same,Population Hoechst High Intensity Objects (%),[6],1%
same,Population Membrane Permeable-Phenotype (%),[6],11%
same,Population Mitochondria Different-Phenotype (%),[6],20%
same,Population Mitotic Cells (%),[6],87%
same,Population Normal (%),[6],98%
same,Population Pyknosed Nuclei (%),[6],28%
same,Population Tubulin-Different-Phenotype (%),[6],52%
same,Total Cell Count,[6],310
same,Population Apoptotic (%),[7],36%
same,Population Fragmented Nuclei (%),[7],15%
same,Population Healthy Nuclei (%),[7],10%
same,Population Hoechst High Intensity Objects (%),[7],13%
same,Population Membrane Permeable-Phenotype (%),[7],4%
same,Population Mitochondria Different-Phenotype (%),[7],78%
same,Population Mitotic Cells (%),[7],63%
same,Population Normal (%),[7],86%
same,Population Pyknosed Nuclei (%),[7],73%
same,Population Tubulin-Different-Phenotype (%),[7],73%
same,Total Cell Count,[7],258
same,Population Apoptotic (%),[8],39%
same,Population Fragmented Nuclei (%),[8],9%
same,Population Healthy Nuclei (%),[8],14%
same,Population Hoechst High Intensity Objects (%),[8],15%
same,Population Membrane Permeable-Phenotype (%),[8],32%
same,Population Mitochondria Different-Phenotype (%),[8],12%
same,Population Mitotic Cells (%),[8],60%
same,Population Normal (%),[8],84%
same,Population Pyknosed Nuclei (%),[8],76%
same,Population Tubulin-Different-Phenotype (%),[8],76%
same,Total Cell Count,[8],205
same,Population Apoptotic (%),[9],14%
same,Population Fragmented Nuclei (%),[9],11%
same,Population Healthy Nuclei (%),[9],80%
same,Population Hoechst High Intensity Objects (%),[9],6%
same,Population Membrane Permeable-Phenotype (%),[9],6%
same,Population Mitochondria Different-Phenotype (%),[9],5%
same,Population Mitotic Cells (%),[9],85%
same,Population Normal (%),[9],93%
same,Population Pyknosed Nuclei (%),[9],7%
same,Population Tubulin-Different-Phenotype (%),[9],17%
same,Total Cell Count,[9],773
same,Population Apoptotic (%),[10],8%
same,Population Fragmented Nuclei (%),[10],5%
same,Population Healthy Nuclei (%),[10],83%
same,Population Hoechst High Intensity Objects (%),[10],1%
same,Population Membrane Permeable-Phenotype (%),[10],23%
same,Population Mitochondria Different-Phenotype (%),[10],3%
same,Population Mitotic Cells (%),[10],92%
same,Population Normal (%),[10],98%
same,Population Pyknosed Nuclei (%),[10],11%
same,Population Tubulin-Different-Phenotype (%),[10],42%
same,Total Cell Count,[10],440
same,Population Apoptotic (%),[11],23%
same,Population Fragmented Nuclei (%),[11],21%
same,Population Healthy Nuclei (%),[11],10%
same,Population Hoechst High Intensity Objects (%),[11],15%
same,Population Membrane Permeable-Phenotype (%),[11],38%
same,Population Mitochondria Different-Phenotype (%),[11],0%
same,Population Mitotic Cells (%),[11],76%
same,Population Normal (%),[11],84%
same,Population Pyknosed Nuclei (%),[11],67%
same,Population Tubulin-Different-Phenotype (%),[11],46%
same,Total Cell Count,[11],286
same,Population Apoptotic (%),[12],55%
same,Population Fragmented Nuclei (%),[12],11%
same,Population Healthy Nuclei (%),[12],24%
same,Population Hoechst High Intensity Objects (%),[12],16%
same,Population Membrane Permeable-Phenotype (%),[12],56%
same,Population Mitotic Cells (%),[12],44%
same,Population Normal (%),[12],83%
same,Population Pyknosed Nuclei (%),[12],63%
same,Population Tubulin-Different-Phenotype (%),[12],66%
same,Total Cell Count,[12],190
